Runt-SMMHC FRET = inhibitors of RUNX1 Runt–CBFb-SMMHC binding, primary screen, biochemical, FRET, Cerulean-Runt, Venus-CBFb-SMMHC, uHTS; Cerulean-Runt/Venus-CBFb-SMMHC FRET ratio 530/480, 1 h; actives 0.74% (n = 220,000); inhibition, % at 20 µM;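 active = mean inhibition across duplicate retests at 20 µM reaching about 50%, limit read from the data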;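 also: 0% = DMSO wells and 100% = wells with excess untagged CBFb-SMMHC; inhibitors lower the FRET ratio by blocking Runt binding to CBFb-SMMHC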
Runt-CBFb FRET = inhibitors of RUNX1 Runt–CBFb binding, primary screen, biochemical, FRET, Cerulean-Runt, Venus-CBFb, uHTS. actives 0.46% (n = 220,000). Cerulean-Runt/Venus-CBFb FRET ratio 530/480, 1 h. Runt-related transcription factor 1 (Homo sapiens) + Core-binding factor subunit beta …. inhibition, % at 20 µM;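 active = inhibition over about 50% at 20 µM in the single-dose screen, limit read from the data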;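 also: 0% = DMSO wells and 100% = excess unlabeled CBFb competitor control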
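Assay system: Cerulean-tagged RUNX1 Runt domain (FRET donor) fusion protein / Amount: 100 nM each of Venus-CBFb and Cerulean-Runt domain / Medium: Tris buffer pH 7.5 with salts and BSA / Also added: Venus-CBFb 100 nM / Schedule: 1 h complex formation plus 1 h compound treatment, room temperature / Signal: FRET fluorescence / Read-out: loss of energy transfer signal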
Tb hexokinase = Trypanosoma brucei hexokinase 1 inhibitors, primary screen, biochemical, G6PDH-coupled NADH absorbance, MLSCN library. recombinant TbHK1, G6PDH-coupled NADH A340. AID 1430, 2008. actives 0.11% (n = 220,000). hexokinase 1 [Trypanosoma brucei]. inhibition, % at 10 µM;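 active = inhibition of 50% or more in the single-dose primary screen; inactive = inhibition below 50%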
14-3-3 Bad PPI = inhibitors of 14-3-3 zeta/Bad binding, primary screen, biochemical, TR-FRET, bovine 14-3-3 zeta; 14-3-3 protein zeta/delta (Bos taurus), P63103; TR-FRET 14-3-3zeta/Dy647-pBad peptide displacement, 1 h; inhibition, % at 21.7 µM; actives 0.71% (n = 220,000); AID 781, 2007;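 active = inhibition above about 70%, limit read from the data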;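 also: 0% = full 14-3-3 plus peptide FRET controls and 100% = background without 14-3-3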
Hck-Nef inh = inhibitors of Nef-activated human Hck kinase, primary screen, biochemical, Z-Lyte FRET, 384-well, Hck-YEEI. Tyrosine-protein kinase HCK (Homo sapiens), P08631. Recombinant Hck-YEEI plus Nef, Z-Lyte FRET kinase assay. inhibition, % at 20 µM. actives 0.68% (n = 220,000). AID 463187, 2010;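 active = Hck-Nef kinase inhibition above about 50%, limit read from the data; inactive = inhibition below that limit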;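 also: 0% = DMSO with Hck plus Nef and 100% = Hck alone without Nef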
Target sequence (P08631 whole entry, looked up): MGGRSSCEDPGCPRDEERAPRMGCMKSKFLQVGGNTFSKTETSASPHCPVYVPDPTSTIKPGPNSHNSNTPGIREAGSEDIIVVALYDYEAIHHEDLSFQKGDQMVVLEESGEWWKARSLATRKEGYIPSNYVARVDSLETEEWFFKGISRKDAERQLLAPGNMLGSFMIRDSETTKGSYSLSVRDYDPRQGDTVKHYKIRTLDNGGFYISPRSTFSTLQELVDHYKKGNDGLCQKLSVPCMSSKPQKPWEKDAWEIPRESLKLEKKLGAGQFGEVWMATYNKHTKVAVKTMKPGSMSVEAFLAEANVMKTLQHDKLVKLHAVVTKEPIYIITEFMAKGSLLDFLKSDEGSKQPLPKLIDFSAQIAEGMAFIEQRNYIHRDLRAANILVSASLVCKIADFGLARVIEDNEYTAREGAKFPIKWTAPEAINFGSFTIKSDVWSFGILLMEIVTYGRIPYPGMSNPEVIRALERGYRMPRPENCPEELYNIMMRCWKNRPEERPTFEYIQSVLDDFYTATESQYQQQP
RanGTP-Impb inh = inhibitors of RanGTP-importin-beta interaction, primary screen, biochemical, FRET, CFP-Ran, YFP-importin-beta, homogeneous | Ran GTPase (GTP-bound) - importin-beta complex | cell-free CFP-Ran/YFP-importin-beta FRET ratio | inhibition, % (concentration not given with the values) | actives 1.1% (n = 300,000) | AID 2216, 2009;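 active = more than half of the replicate wells show a fall in the fluorescence ratio signal beyond about 16%, limit read from the data, passing the limit was not always enough; inconclusive = exactly half of the replicate wells pass the set limit; inactive = fewer than half of replicates pass the limit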;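 also: 0% = DMSO wells and 100% = Ran loaded with GDP instead of GTP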
YIC counter = YIC intramolecular FRET probe signal interference, dose response, counter-screen for RanGTP-importin-beta inhibitor project, biochemical, fluorescence FRET. shares compounds with RanGTP-Impb inh. Purified YIC probe, intramolecular FRET ratio YFP/CFP. actives 40% (n = 1,000). IC50, µM;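 active = fitted half-maximal inhibitory concentration no more than tenfold above the top dose tested; inconclusive = flat fit with 30 to 70% activity, or poor fit; inactive = half-maximal concentration beyond tenfold above the top dose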
* = called active by the depositor. An excerpt weighted towards active compounds, which were near 2.2% of everything screened.

`Cc1ccccc1-n1ncc2c1CC(C)(C)CC2NC(=O)CCCN1CCCC1=O` (stereo not given) gave RanGTP-Impb inh -1.
COc1c2ccccc2nc2ccccc12 was read as RanGTP-Impb inh 41* and YIC counter 14*.
O=C(NCCCN1CCOCC1)C(=O)NCC1CCCO1 (stereo not given) was read as Runt-SMMHC FRET 2, Runt-CBFb FRET 1, Tb hexokinase 31, 14-3-3 Bad PPI -8, Hck-Nef inh 1 and RanGTP-Impb inh -1.
Screening COc1ccc(NC(=O)CC2Oc3ccccc3NC2=O)c(OC)c1 (stereo not given) returned RanGTP-Impb inh -1.
For COc1ccc2cc(CCN3C(=O)c4ccccc4C3=O)c(=O)[nH]c2c1 the results were Runt-SMMHC FRET -1, Runt-CBFb FRET -1, Tb hexokinase 0, 14-3-3 Bad PPI -4, Hck-Nef inh -4, RanGTP-Impb inh 20* and YIC counter >50.
`COc1ccccc1CNC(=O)COC(=O)Cc1ccc(Cl)cc1` gave Runt-SMMHC FRET -5, Runt-CBFb FRET 0, Tb hexokinase -1, 14-3-3 Bad PPI 4, Hck-Nef inh 0, RanGTP-Impb inh 17* and YIC counter >50.
`C(=N\Nc1nc2ccccc2[nH]1)/c1ccccc1` gave Tb hexokinase -40, 14-3-3 Bad PPI -22, Hck-Nef inh 19 and RanGTP-Impb inh -2.
For O=C(CSCC(=O)NC1CC1)Nc1ccccc1 the results were Runt-SMMHC FRET -1, Runt-CBFb FRET -1, Tb hexokinase 1, 14-3-3 Bad PPI 4, Hck-Nef inh 1, RanGTP-Impb inh 40* and YIC counter >50.
Screening O=C(c1ccc(=O)oc1)N1CCCc2ccccc21 returned Runt-SMMHC FRET 9, Runt-CBFb FRET 6, Tb hexokinase -24, 14-3-3 Bad PPI 50, Hck-Nef inh 5 and RanGTP-Impb inh 3.
Screening C=CCOc1c(Br)cc(CNc2ccc(NC(=O)C(C)C)c(OC)c2)cc1OC returned Runt-SMMHC FRET -37, Runt-CBFb FRET -14, Tb hexokinase -8, 14-3-3 Bad PPI 4, Hck-Nef inh -1, RanGTP-Impb inh 27* and YIC counter >50.
Screening Cc1ccc(-c2nc3ccccc3nc2-c2ccccc2)cc1 returned RanGTP-Impb inh 2.
`COc1cccc(-c2cc(C(F)(F)F)n3ncc(S(=O)(=O)c4ccccc4)c3n2)c1` gave Runt-SMMHC FRET 38, Runt-CBFb FRET 29, Tb hexokinase -20, 14-3-3 Bad PPI 8, Hck-Nef inh 20, RanGTP-Impb inh 35* and YIC counter 43*.
`CCCCc1cc(=O)oc2c(C)c(OCC(=O)NCc3ccccn3)ccc12` gave RanGTP-Impb inh 31* and YIC counter >50.
O=C(NNc1c2ccccc2nc2ccccc12)C12CC3CC(CC(C3)C1)C2 was read as Runt-SMMHC FRET 9, Runt-CBFb FRET 11, Tb hexokinase -4, 14-3-3 Bad PPI 16, Hck-Nef inh 23, RanGTP-Impb inh 24* and YIC counter >50.
COc1cc(S(=O)(=O)NCCCN2CCOCC2)ccc1Cl was read as Runt-SMMHC FRET 3, Runt-CBFb FRET 1, Tb hexokinase -2, 14-3-3 Bad PPI 0, Hck-Nef inh -2, RanGTP-Impb inh 17* and YIC counter >50.
For Cc1ccc(S(=O)(=O)NCCCNc2ccc([N+](=O)[O-])cc2)cc1 the results were Runt-SMMHC FRET -1, Runt-CBFb FRET -2, Tb hexokinase 7, 14-3-3 Bad PPI 11, Hck-Nef inh 19 and RanGTP-Impb inh 7.
For CC(C)NC(=O)/C(C#N)=C/c1ccc(N(C)C)o1 the results were Runt-SMMHC FRET -20, Runt-CBFb FRET -9, Tb hexokinase -8, 14-3-3 Bad PPI 4, Hck-Nef inh 13, RanGTP-Impb inh 41* and YIC counter 6.4*.
For Cc1cc[n+](-c2nc3ccccc3nc2[N-]S(=O)(=O)c2ccccc2)cc1 the results were Runt-SMMHC FRET -3, Runt-CBFb FRET 1, Tb hexokinase -4, 14-3-3 Bad PPI 6, Hck-Nef inh 4 and RanGTP-Impb inh -2.
`CC(C)NC(=O)C1CC=CCC1C(=O)O` (stereo not given) gave Runt-SMMHC FRET 2, Runt-CBFb FRET 0, Tb hexokinase 3, 14-3-3 Bad PPI 3, Hck-Nef inh 4, RanGTP-Impb inh 25* and YIC counter >50.
O=c1nc(-c2ccccc2)c2ccccc2[nH]1 was read as Runt-SMMHC FRET 0, Runt-CBFb FRET 1, Tb hexokinase -8, 14-3-3 Bad PPI 9, Hck-Nef inh 5 and RanGTP-Impb inh -4.
`CCc1nc(N2CCCCC2)c2oc3ccccc3c2n1` gave Runt-SMMHC FRET 0, Runt-CBFb FRET -1, Tb hexokinase -5, 14-3-3 Bad PPI 38, Hck-Nef inh 1 and RanGTP-Impb inh 2.
`Cc1cc(N2C(=O)C(O)=C(C(=O)c3cc4ccccc4o3)C2c2cccc(Cl)c2)no1` (stereo not given) gave RanGTP-Impb inh 25* and YIC counter 7.4*.
CC(=O)NC1(c2ccccc2)CCN(c2cc(C)nc(-c3ccccc3)n2)CC1 was read as Runt-SMMHC FRET 0, Runt-CBFb FRET 0, Tb hexokinase -7, 14-3-3 Bad PPI -16, Hck-Nef inh 19 and RanGTP-Impb inh 0.
`CC(C1CC2CCC1C2)N1CC(O)=C(c2nc3ccccc3[nH]2)C1=N` (stereo not given) gave Runt-SMMHC FRET 2, Runt-CBFb FRET 1, Tb hexokinase -2, 14-3-3 Bad PPI -2, Hck-Nef inh 0 and RanGTP-Impb inh inconclusive.
`Cc1[nH]c(=O)c(C#N)c(C)c1CCC(=O)NCc1cccc(C(F)(F)F)c1` gave RanGTP-Impb inh 7.
For O=S(=O)(NCCCSc1ccccc1)c1ccccc1F the results were RanGTP-Impb inh -3.

Screening results: PubChem, several laboratories
